KLK5 inh = inhibitors of human kallikrein 5 | AID 873 | recombinant hK5, fluorogenic AMC substrate cleavage | Q9Y337 | inhibition, % at 5 µM | actives 0.59% (n = 210,000);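 active = inhibition of 40% or more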;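 note: 0% = enzyme controls without compound and 100% = no-enzyme blanks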
FXIIa inh 1536 = inhibitors of human coagulation factor XIIa; purified FXIIa, Boc-QGR-AMC fluorogenic substrate, 2 h; inhibition, % at 5 µM; actives 0.3% (n = 220,000); AID 800; in the data active = inhibition above about 40%;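 note: 0% = enzyme with no compound and 100% = blank without enzyme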
PERK inhibitor = blocks human PERK kinase. actives 0.17% (n = 220,000). CHO PERK-DD fusion, SEAP luminescence translation reporter. AID 1416. inhibition, % at 5.6 µM;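 active = inhibition above the mean inhibition of all tested compounds plus 3 SD, set separately per screening campaign, cut at about 2.9% in these data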;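 note: PERK kinase domain activated by AP20187 dimerizer at 100 nM; 0% = DMSO with dimerizer and 100% = rapamycin at 8.4 µM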
Target sequence (Q9NZJ5 whole entry, looked up, the tested form may be a part): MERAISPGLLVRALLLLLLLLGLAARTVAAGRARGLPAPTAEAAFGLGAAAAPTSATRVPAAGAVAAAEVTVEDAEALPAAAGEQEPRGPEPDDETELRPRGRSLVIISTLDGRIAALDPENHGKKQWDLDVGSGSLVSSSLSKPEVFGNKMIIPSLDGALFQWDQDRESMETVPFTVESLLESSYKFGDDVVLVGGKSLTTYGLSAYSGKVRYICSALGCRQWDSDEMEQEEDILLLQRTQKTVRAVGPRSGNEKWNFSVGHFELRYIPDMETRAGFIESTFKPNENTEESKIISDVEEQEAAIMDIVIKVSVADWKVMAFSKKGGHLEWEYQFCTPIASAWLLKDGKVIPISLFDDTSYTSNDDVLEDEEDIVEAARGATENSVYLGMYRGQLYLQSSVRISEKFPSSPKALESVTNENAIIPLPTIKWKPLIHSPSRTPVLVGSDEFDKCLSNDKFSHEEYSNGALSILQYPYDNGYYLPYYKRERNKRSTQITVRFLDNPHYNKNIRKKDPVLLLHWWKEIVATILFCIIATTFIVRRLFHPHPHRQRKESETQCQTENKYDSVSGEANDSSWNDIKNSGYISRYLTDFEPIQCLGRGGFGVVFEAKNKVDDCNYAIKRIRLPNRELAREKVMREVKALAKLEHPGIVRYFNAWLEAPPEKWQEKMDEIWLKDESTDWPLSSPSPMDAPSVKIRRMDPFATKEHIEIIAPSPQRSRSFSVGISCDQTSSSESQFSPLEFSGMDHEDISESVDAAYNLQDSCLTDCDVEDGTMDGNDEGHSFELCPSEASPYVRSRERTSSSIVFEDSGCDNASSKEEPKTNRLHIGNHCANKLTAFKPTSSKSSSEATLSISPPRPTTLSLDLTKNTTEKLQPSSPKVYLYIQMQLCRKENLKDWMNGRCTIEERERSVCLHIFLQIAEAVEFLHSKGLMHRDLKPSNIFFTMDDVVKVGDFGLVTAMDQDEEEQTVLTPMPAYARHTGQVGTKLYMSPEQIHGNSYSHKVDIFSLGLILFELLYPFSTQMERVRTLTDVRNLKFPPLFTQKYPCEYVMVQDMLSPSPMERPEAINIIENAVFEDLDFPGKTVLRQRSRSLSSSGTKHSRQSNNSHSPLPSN
thrombin 1536 = thrombin (human) inhibition | P00734 | alpha-thrombin, Boc-VPR-AMC fluorogenic substrate cleavage | inhibition, % at 5 µM | actives 0.26% (n = 220,000);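 active = inhibition at or above 40%; inactive = inhibition below 40%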;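 note: 0% = enzyme with no compound and 100% = wells without enzyme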
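Test system: human alpha-thrombin protein / Dosing: one concentration per compound, 5 µM, with 0.2% DMSO / Medium: pH 7.5 Tris-saline with Tween 20 / Benchmarks: no-compound enzyme wells and no-enzyme blanks / Read-out basis: percent inhibition of thrombin substrate cleavage / Timing: reaction at room temperature / Measured by: fluorescence, ex 355 nm, em 460 nm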
Furin inhibitor = human furin inhibition; actives 0.061% (n = 220,000); inhibition, % at 20 µM or 30 µM; P09958; purified furin, fluorogenic substrate cleavage; in the data active = inhibition above about 25%
FXIa inh = blocks human coagulation factor XIa protease activity; purified FXIa, Boc-Glu-Ala-Arg-AMC fluorogenic substrate; AID 798; actives 0.14% (n = 220,000); P03951; inhibition, % at 5 µM;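 active = inhibition of at least 40%; inactive = inhibition below 40%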;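 note: fluorescence of freed AMC excited at 355 nm; 0% = enzyme without compound and 100% = no enzyme blank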
Active calls of the source: *. This is a sample that favours compounds with a hit; in the whole collection about 1.2% have one here.

Screening C=C(C)C(=O)Nc1cccc(C2=NOC3(C2)C[C@H](C(N)=O)N(C(=O)CC)C3)c1 (stereo not given in full) returned KLK5 inh 28, FXIIa inh 1536 55*, thrombin 1536 17, Furin inhibitor -3 and FXIa inh 36.
Screening Nc1ccnn1Cc1ccncc1 returned KLK5 inh -4, FXIIa inh 1536 2, PERK inhibitor 1, thrombin 1536 -1, Furin inhibitor -4 and FXIa inh -5.
For Cc1[nH]c(=O)[nH]c(=O)c1/C=C/C(=O)O the results were KLK5 inh 0, FXIIa inh 1536 9, PERK inhibitor 1, thrombin 1536 -1, Furin inhibitor -29 and FXIa inh 0.
`Clc1ccc(-n2cc(COCc3ccccc3)nn2)cc1` gave KLK5 inh 46*, FXIIa inh 1536 7, PERK inhibitor 1, thrombin 1536 -5, Furin inhibitor -29 and FXIa inh -1.
Screening CCOC(=O)NC(C)N1C(=O)C2C3C=CC(C3)C2C1=O (stereo not given) returned KLK5 inh -7, FXIIa inh 1536 9, PERK inhibitor 1, thrombin 1536 -11, Furin inhibitor -17 and FXIa inh 1.
Screening Cn1nnnc1SCCNCc1cccnc1 returned KLK5 inh 4, FXIIa inh 1536 -17, PERK inhibitor 3.2*, thrombin 1536 -5, Furin inhibitor -22 and FXIa inh -5.
`OC1(c2ccc(F)cc2)CCN(Cc2nnnn2Cc2cccs2)CC1` gave KLK5 inh 36, FXIIa inh 1536 11, PERK inhibitor 0, thrombin 1536 61*, Furin inhibitor -24 and FXIa inh 2.
Screening Oc1cccc(NC(=S)N=Nc2c(O)[nH]c3ccccc23)c1 returned KLK5 inh 78*, FXIIa inh 1536 24, PERK inhibitor -1, thrombin 1536 16, Furin inhibitor 14 and FXIa inh 21.
`O=C(N/N=C/c1cccc([N+](=O)[O-])c1)c1ccc2c(c1)OCCO2` gave KLK5 inh 1, FXIIa inh 1536 12, PERK inhibitor 2, thrombin 1536 2, Furin inhibitor -14 and FXIa inh 16.
For O=C(c1ccccc1)N1CCSC1=S the results were KLK5 inh 19, FXIIa inh 1536 15, PERK inhibitor 3.0*, thrombin 1536 11, Furin inhibitor -18 and FXIa inh 6.
Screening COC(=O)c1ccccc1NC(=S)NC(=O)COc1ccc(C(C)C)cc1 returned KLK5 inh -12, FXIIa inh 1536 9, PERK inhibitor 0, thrombin 1536 -5, Furin inhibitor -17 and FXIa inh 3.
For CS(=O)(=O)N(CC(=O)Nc1ccccc1C(=O)NCc1ccco1)c1ccccc1F the results were KLK5 inh -10, FXIIa inh 1536 3, PERK inhibitor 0, thrombin 1536 -3, Furin inhibitor -15 and FXIa inh -7.
`CC(=O)Nc1ccc(S(=O)(=O)NCc2cccnc2)cc1` gave KLK5 inh 47*, FXIIa inh 1536 1, PERK inhibitor 0, thrombin 1536 31, Furin inhibitor -10 and FXIa inh 22.
`O=C1CN(CC(=O)N2CCOCC2)c2ccccc2O1` gave KLK5 inh 42*, FXIIa inh 1536 24, PERK inhibitor 0, thrombin 1536 11, Furin inhibitor -21 and FXIa inh 14.
`c1ccc(N2CCN(c3nnc(Cc4cccnc4)c4ccccc34)CC2)nc1` gave KLK5 inh 43*, FXIIa inh 1536 4, PERK inhibitor -1, thrombin 1536 5, Furin inhibitor -9 and FXIa inh -1.
CC(=O)NC(CC(=O)NCCN1C(=O)S/C(=C\c2ccccc2)C1=O)c1ccccc1 (stereo not given) was read as KLK5 inh 0, FXIIa inh 1536 5, PERK inhibitor 0, thrombin 1536 1, Furin inhibitor -19 and FXIa inh 13.
For CCC(=Nc1ccccc1)C1=C(O)CC(C)(C)CC1=O the results were KLK5 inh -13, FXIIa inh 1536 2, PERK inhibitor 0, thrombin 1536 -8, Furin inhibitor -20 and FXIa inh -5.
For COc1ccc(/C=C/C(=O)N2CCN(S(=O)(=O)/C=C/c3ccccc3)CC2)cc1OC the results were KLK5 inh -37, FXIIa inh 1536 2, PERK inhibitor -1, thrombin 1536 -7, Furin inhibitor -25 and FXIa inh 3.
`COc1ccccc1C1CCN(C(=O)c2cnn(-c3ccccc3)c2C)CC1` gave KLK5 inh 3, FXIIa inh 1536 5, PERK inhibitor 0, thrombin 1536 1, Furin inhibitor -18 and FXIa inh 13.
O=C(Nc1ccccc1)N(CCN1CCOCC1)Cc1ccccc1F was read as KLK5 inh -10, FXIIa inh 1536 2, PERK inhibitor 1, thrombin 1536 -8, Furin inhibitor 30* and FXIa inh -11.
NC(=S)N=Nc1c(O)[nH]c2c(Br)cc(Br)cc12 was read as KLK5 inh -3, FXIIa inh 1536 5, PERK inhibitor 2, thrombin 1536 -2, Furin inhibitor -30 and FXIa inh -1.
For CN1CCN(C(CNS(=O)(=O)c2ccc(Cl)cc2)c2cccnc2)CC1 (stereo not given) the results were KLK5 inh 42*, FXIIa inh 1536 12, PERK inhibitor 0, thrombin 1536 16, Furin inhibitor -22 and FXIa inh 2.
`CC(C)(C)n1nc2c(c1NC(=O)c1cc3ccccc3o1)CS(=O)(=O)C2` gave KLK5 inh 4, FXIIa inh 1536 12, PERK inhibitor 0, thrombin 1536 -10, Furin inhibitor -28 and FXIa inh 1.
COc1ccc(/C=C/c2cc(C(=O)O)c3ccccc3n2)cc1 was read as KLK5 inh -4, FXIIa inh 1536 -2, PERK inhibitor 2, thrombin 1536 -7, Furin inhibitor 6 and FXIa inh -5.
Screening O=C(OCCCC(=O)N1CCOCC1)c1ccccc1 returned KLK5 inh 42*, FXIIa inh 1536 18, PERK inhibitor 2, thrombin 1536 5, Furin inhibitor -19 and FXIa inh -3.
Screening c1ccc(-n2nnnc2Cc2nnnn2-c2ccccc2)cc1 returned KLK5 inh 73*, FXIIa inh 1536 30, PERK inhibitor -1, thrombin 1536 2, Furin inhibitor -10 and FXIa inh 25.
For O=C(O)CC(Cc1ccc(Br)cc1)C(=O)O (stereo not given) the results were KLK5 inh 0, FXIIa inh 1536 61*, PERK inhibitor 1, thrombin 1536 -3, Furin inhibitor -17 and FXIa inh -13.
Screening O=C1CC(c2ccccc2)CC(=O)C1=CN1CCCC1 (stereo not given) returned KLK5 inh -8, FXIIa inh 1536 5, PERK inhibitor 0, thrombin 1536 -8, Furin inhibitor 33* and FXIa inh -5.
